Laboratory results: ChEMBL document CHEMBL4130456 (ACS Med Chem Lett, 2017)
Values after ≈ are worked out from the molar mass of the structure shown. Active and inactive are the calls of the source. No cut-off for these calls is given here.

Legend:
[1] = target: T1, Phosphatidylinositol 4,5-bisphosphate 3-kinase catalytic subunit gamma isoform (Homo sapiens, UniProt P48736); assay: Inhibition of PI3Kgamma in human U937 cells assessed as reduction in MIP-1 alpha stimulated ATK phosphorylation at ser473 residue pretreated for 30 mins followed by MIP-1 alpha addition measured after 3 mins by fluorescence assay; format: cell-based
[2] = tested on: Mus musculus; assay: Toxicity in mouse assessed as effect on insulin homeostasis up to 100 mg/kg, po bid; format: organism-based; settings: in vivo
[3] = target: T2, Phosphatidylinositol 4,5-bisphosphate 3-kinase catalytic subunit beta isoform (Homo sapiens, UniProt P42338); assay: Inhibition of recombinant PI3Kbeta (unknown origin) using phosphatidyl inositol/n-Octyl-glucoside as substrate measured after 60 mins by KinaseGlo assay
[4] = target: T1, Phosphatidylinositol 4,5-bisphosphate 3-kinase catalytic subunit gamma isoform; assay: Inhibition of PI3Kgamma (unknown origin) using phosphatidyl inositol as substrate measured after 30 mins by Alexa Fluor647-labelled ADP tracer based TR-FRET assay
[5] = target: T2, Phosphatidylinositol 4,5-bisphosphate 3-kinase catalytic subunit beta isoform; assay: Inhibition of recombinant human myristoylated PI3Kbeta catalytic domain expressed in Rat1 cells assessed as reduction in Akt phosphorylation at […] residue after 1 hr by alpha screen Surefire assay; format: cell-based
[6] = target: Phosphatidylinositol 4-kinase beta (Homo sapiens, UniProt Q9UBF8); assay: Inhibition of PI4Kbeta (unknown origin) using phosphatidyl inositol/n-Octyl-glucoside as substrate measured after 30 mins by KinaseGlo assay
[7] = target: 3',5'-cyclic-AMP phosphodiesterase 4D (Homo sapiens, UniProt Q08499); assay: Inhibition of recombinant human PDE4D
[8] = Clearance in Sprague-Dawley rat at 1 mg/kg, iv by RP-HPLC analysis; format: ADME, organism-based; settings: in vivo
[9] = tested on: Rattus norvegicus; assay: Dose normalized AUC in Sprague-Dawley rat at 3 mg/kg, po by RP-HPLC analysis; format: ADME, organism-based; settings: in vivo
[10] = Oral bioavailability in Sprague-Dawley rat at 30 mg/kg by RP-HPLC analysis; format: ADME, organism-based; settings: in vivo
[11] = tested on: Rattus norvegicus; assay: Dose normalized Cmax in Sprague-Dawley rat at 30 mg/kg, po by RP-HPLC analysis; format: ADME, organism-based; settings: in vivo
[12] = Clearance in Beagle dog at 0.1 mg/kg, iv by RP-HPLC analysis; format: ADME, organism-based, Canis lupus familiaris; settings: in vivo
[13] = Oral bioavailability in Beagle dog at 0.3 mg/kg by RP-HPLC analysis; format: ADME, organism-based, Canis lupus familiaris; settings: in vivo
[14] = Tmax in cynomolgus monkey at 0.3 mg/kg, po by RP-HPLC analysis; format: ADME, organism-based, Macaca fascicularis; settings: in vivo
[15] = tested on: Rattus norvegicus; assay: Ex-vivo inhibition of PI3Kdelta in po dosed Lewis rat assessed as reduction in anti-IgM/IL4-induced AKT phosphorylation at ser473 residue in whole blood pretreated up to 24 hrs followed by anti-IgM/IL4 stimulation after 10 mins by flow cytometric analysis; format: functional, organism-based
[16] = tested on: Rattus norvegicus; assay: In-vivo inhibition of PI3Kdelta in sheep RBC-sensitized OFA-rat assessed as reduction in antigen-specific antibody response to SRBC by measuring plaque formation at 10 mg/kg, po bid treated for 4 days starting from day 1 of immunization by microscopic method relative to control; format: functional
[17] = tested on: Rattus norvegicus; assay: In-vivo inhibition of PI3Kdelta in sheep RBC-sensitized OFA-rat assessed as reduction in antigen-specific antibody response to SRBC by measuring plaque formation at 30 mg/kg, po bid treated for 4 days starting from day 1 of immunization by microscopic method relative to control; format: functional
[18] = tested on: Rattus norvegicus; assay: Antiarthritic activity in Lewis rat type-2 collagen-induced arthritis model assessed as reduction in IgG antibodies at 3 to 10 mg/kg, po bid administered prior to disease onset for 19 days starting from 5 days post type-2 collagen-induction measured post last dose by ELISA; format: functional, organism-based
Outline: (§1)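 Rat collagen-induced arthritis, prophylactic regimen: dosing starts before disease onset, b.i.d. Readouts are anti-rat collagen antibodies, paw swelling, and histology (inflammatory cell infiltration, proteoglycan loss, joint erosion).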

[19] = tested on: Rattus norvegicus; assay: Antiarthritic activity in Lewis rat type-2 collagen-induced arthritis model assessed as reduction in joint erosion at 3 to 10 mg/kg, po bid administered prior to disease onset for 19 days starting from 5 days post type-2 collagen-induction measured post last dose by giemsa/safranin O staining based histopathological analysis; format: functional, organism-based; outline: as §1
[20] = tested on: Rattus norvegicus; assay: Antiarthritic activity in Lewis rat type-2 collagen-induced arthritis model assessed as reduction in paw swelling at 10 mg/kg, po bid administered after disease onset for 40 days starting from 14 days post type-2 collagen-induction measured 3 times a week up to 41 days; format: functional, organism-based
Outline: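 Rat collagen-induced arthritis, therapeutic regimen: dosing begins once marked paw swelling is present, 10 mg/kg b.i.d.; readout is paw swelling.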

[21] = tested on: Mus musculus; assay: Antiinflammatory activity in po dosed C57BL/6J mouse ozone-induced lung inflammation model assessed as reduction in macrophage numbers in bronchoalveolar lavage pretreated for 1 hr followed by ozone exposure for 4 hrs and subsequent redosing measured after 24 hrs by Diff-quick staining based assay; format: functional
Outline: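 Mouse ozone-induced lung inflammation. Inflammatory cells are counted in bronchoalveolar lavage (neutrophils, macrophages) across several doses. ED50 is derived from the dose–response.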

[22] = tested on: Mus musculus; assay: Toxicity in C57BL/6J mouse ozone-induced lung inflammation model at 10 to 100 mg/kg, po; format: organism-based; settings: in vivo
Outline: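 Mice with ozone-induced lung inflammation got repeated doses. Tolerability was judged by overt signs of toxicity during the multi-dose study. Efficacy endpoints were BAL neutrophil and macrophage counts and BAL serum albumin as a measure of plasma leakage.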

[23] = Equilibrium solubility of the compound at pH 6.8 by LC-MS/MS analysis; format: physicochemical; settings: buffer
Outline: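 High-throughput equilibrium solubility at pH 6.8, reported in mM.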

T1 sequence (P48736 whole entry, canonical isoform): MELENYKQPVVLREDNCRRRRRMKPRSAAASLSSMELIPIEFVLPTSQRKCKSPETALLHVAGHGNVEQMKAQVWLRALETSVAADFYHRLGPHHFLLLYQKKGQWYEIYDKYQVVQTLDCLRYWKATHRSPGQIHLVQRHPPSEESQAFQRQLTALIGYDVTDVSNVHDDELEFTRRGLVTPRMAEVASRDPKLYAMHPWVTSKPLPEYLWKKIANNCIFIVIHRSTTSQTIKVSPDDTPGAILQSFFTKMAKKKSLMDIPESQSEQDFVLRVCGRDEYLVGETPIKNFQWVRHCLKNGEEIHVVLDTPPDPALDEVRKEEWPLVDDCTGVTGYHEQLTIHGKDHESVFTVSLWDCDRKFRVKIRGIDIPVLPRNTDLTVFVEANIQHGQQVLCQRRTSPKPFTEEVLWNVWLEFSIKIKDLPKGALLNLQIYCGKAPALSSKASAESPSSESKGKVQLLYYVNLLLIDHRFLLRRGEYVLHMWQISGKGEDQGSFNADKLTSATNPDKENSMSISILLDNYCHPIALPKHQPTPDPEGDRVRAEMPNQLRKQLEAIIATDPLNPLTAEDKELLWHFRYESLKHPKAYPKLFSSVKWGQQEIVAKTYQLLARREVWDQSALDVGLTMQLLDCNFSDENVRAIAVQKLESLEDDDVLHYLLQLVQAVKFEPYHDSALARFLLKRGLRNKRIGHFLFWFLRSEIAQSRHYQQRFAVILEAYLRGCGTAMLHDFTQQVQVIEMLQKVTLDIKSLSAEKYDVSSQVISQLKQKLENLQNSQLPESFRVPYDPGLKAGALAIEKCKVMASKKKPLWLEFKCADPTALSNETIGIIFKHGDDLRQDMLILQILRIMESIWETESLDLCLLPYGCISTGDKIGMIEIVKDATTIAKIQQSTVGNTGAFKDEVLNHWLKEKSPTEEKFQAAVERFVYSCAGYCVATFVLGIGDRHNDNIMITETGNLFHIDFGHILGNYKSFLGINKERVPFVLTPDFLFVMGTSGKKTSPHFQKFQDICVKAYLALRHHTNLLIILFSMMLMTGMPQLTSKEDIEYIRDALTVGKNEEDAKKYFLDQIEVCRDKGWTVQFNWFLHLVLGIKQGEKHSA
T2 sequence (P42338 whole entry, canonical isoform): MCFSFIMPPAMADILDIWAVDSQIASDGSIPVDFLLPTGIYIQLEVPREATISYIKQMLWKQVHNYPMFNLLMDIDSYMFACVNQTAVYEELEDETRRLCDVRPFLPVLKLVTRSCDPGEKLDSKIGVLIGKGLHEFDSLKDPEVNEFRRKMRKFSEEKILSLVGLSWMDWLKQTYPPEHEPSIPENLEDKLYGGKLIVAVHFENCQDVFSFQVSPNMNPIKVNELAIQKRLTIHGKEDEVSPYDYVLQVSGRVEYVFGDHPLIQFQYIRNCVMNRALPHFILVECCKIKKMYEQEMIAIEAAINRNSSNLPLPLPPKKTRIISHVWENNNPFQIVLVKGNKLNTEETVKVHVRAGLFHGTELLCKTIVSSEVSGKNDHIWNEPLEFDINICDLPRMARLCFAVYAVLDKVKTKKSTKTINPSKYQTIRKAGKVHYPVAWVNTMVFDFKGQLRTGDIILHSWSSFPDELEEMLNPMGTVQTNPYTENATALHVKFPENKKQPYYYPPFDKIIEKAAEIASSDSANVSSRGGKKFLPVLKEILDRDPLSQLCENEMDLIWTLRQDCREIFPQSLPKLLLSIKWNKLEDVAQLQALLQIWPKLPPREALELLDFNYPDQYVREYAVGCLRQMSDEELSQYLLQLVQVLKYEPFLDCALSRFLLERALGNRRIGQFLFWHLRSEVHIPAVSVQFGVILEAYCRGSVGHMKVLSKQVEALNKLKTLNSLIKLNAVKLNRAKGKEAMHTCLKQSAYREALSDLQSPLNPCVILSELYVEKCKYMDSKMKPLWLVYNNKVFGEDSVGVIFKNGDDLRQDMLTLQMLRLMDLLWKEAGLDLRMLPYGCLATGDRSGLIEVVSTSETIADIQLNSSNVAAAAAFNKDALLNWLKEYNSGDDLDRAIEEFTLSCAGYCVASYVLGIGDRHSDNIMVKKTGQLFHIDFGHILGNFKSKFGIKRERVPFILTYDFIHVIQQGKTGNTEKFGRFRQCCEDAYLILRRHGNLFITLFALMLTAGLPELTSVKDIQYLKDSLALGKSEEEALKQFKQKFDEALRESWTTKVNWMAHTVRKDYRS
Sequence of 3',5'-cyclic-AMP phosphodiesterase 4D (Q08499 whole entry): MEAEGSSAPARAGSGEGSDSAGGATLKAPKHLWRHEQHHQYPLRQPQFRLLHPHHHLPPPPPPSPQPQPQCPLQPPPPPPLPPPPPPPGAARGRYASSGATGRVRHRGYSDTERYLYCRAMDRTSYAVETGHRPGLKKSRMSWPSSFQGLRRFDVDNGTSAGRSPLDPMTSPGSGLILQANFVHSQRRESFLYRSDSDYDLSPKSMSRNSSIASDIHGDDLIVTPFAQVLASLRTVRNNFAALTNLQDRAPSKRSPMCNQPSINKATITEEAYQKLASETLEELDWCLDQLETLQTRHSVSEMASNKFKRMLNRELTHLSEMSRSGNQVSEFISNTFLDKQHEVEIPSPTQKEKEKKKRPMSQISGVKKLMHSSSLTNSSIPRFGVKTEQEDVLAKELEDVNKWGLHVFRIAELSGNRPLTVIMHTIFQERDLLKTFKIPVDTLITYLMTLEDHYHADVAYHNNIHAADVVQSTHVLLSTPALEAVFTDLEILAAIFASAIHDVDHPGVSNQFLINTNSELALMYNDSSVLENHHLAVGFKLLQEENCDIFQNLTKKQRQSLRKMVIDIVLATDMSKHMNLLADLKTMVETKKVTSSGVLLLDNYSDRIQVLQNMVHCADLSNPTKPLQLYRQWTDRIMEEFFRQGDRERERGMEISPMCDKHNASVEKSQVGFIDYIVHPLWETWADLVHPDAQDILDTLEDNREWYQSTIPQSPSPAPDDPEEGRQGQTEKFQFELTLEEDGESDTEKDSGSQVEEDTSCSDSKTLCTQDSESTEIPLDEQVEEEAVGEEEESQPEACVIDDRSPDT
Sequence of Phosphatidylinositol 4-kinase beta (Q9UBF8 whole entry): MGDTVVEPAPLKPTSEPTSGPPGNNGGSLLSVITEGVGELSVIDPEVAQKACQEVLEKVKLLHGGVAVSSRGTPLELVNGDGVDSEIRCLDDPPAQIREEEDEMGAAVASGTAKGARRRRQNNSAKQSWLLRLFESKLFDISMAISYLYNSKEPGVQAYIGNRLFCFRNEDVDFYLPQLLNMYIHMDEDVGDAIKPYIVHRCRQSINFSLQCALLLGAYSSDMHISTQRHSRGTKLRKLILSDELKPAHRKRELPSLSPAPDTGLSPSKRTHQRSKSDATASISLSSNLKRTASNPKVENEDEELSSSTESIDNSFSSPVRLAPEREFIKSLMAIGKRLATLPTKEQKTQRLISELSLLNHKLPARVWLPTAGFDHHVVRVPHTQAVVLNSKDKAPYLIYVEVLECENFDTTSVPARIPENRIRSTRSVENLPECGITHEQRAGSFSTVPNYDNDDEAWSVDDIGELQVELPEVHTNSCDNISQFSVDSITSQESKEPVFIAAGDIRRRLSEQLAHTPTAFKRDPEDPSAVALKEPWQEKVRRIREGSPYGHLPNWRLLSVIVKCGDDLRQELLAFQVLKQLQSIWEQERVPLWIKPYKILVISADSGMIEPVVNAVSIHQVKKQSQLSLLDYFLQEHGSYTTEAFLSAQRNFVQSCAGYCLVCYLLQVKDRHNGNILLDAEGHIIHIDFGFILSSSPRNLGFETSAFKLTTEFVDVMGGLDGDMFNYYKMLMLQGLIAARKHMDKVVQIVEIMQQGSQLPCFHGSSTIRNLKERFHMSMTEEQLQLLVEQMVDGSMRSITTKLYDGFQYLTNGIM

CCC(=O)N1CC[C@H](Nc2ncnc3c2CN(c2cnc(OC)c(C(F)(F)F)c2)CC3)C1 [LENIOLISIB]
IC50 [1]: > 7.4 µM
Activity [2]: Non-Toxic
IC50 [3]: 0.424 µM
IC50 [4]: 2.23 µM
IC50 [5]: 2.25 µM
IC50 [6]: > 9.1 µM
IC50 [7]: 4.7 µM
clearance [8]: 28 mL/min/kg
AUC/dose [9]: 1165 nM·h
bioavailability [10]: > 100%
Cmax/dose [11]: 334 nM
clearance [12]: 2 mL/min/kg
bioavailability [13]: 58%
Tmax [14]: < 30 min
fEC50 [15]: 5 nM
EC50 ([15]; Rattus norvegicus, Lewis): 0.083 µM
inhibition in vivo at 10 mg/kg [16]: 73%
inhibition in vivo at 30 mg/kg [17]: 96%
Activity [18]: Active
Activity [19]: Active
Activity [20]: Active
Activity [21]: Dose-dependent effect
ED50 [21]: 40 mg/kg
Activity [22]: Non-Toxic
solubility thermodynamic [23]: 320 µM (≈ 144 µg/mL)
